Active and inactive are the calls of the source. No cut-off for these calls is given here.
Legend:
Rattus norvegicus [1] = experiment: Antihypertensive activity in spontaneous hypertensive rat assessed as change in systolic blood pressure at 25 mg/kg, po administered […] measured 2 hrs post last dose on day 3 by tail-cuff method relative to vehicle-treated control; type: functional, Artery
How it was run: (§1)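 Spontaneously hypertensive rats, pre-trained for 2 weeks; animals with baseline below 175 mmHg excluded. Oral dosing at 0 h on days 1, 2 and 3, six rats per group. After warming (20 min, 40 °C), systolic pressure was read by tail-cuff with microphone, 3–5 readings averaged. Readings at 0 h on days 1 and 3 and 2 h post-dose on day 3 were compared with 0-h controls by paired t test; a drop over 15 mmHg counted as active.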

Rattus norvegicus [2] = experiment: Antihypertensive activity in spontaneous hypertensive rat assessed as change in systolic blood pressure at 50 mg/kg, po […] measured 2 hrs post last dose on day 3 by tail-cuff method relative to vehicle-treated control; type: functional, Artery; how it was run: as §1
Rattus norvegicus [3] = experiment: Antihypertensive activity in spontaneous hypertensive rat assessed as change in systolic blood pressure at 15 mg/kg, po […] measured 2 hrs post last dose on day 3 by tail-cuff method relative to vehicle-treated control; type: functional, Artery; how it was run: as §1
Rattus norvegicus [4] = experiment: Toxicity in spontaneous hypertensive rat assessed as mortality at 50 mg/kg, po administered on […] measured 2 hrs post last dose on day 3; type: organism-based; parameters: dose 50 mg/kg, route oral; conditions: in vivo
How it was run: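 Genetically spontaneously hypertensive rats, each trained for 2 weeks to set baseline; animals below 175 mmHg were excluded. Groups of six were dosed orally at 0 h on days 1, 2 and 3. Systolic pressure was read by indirect tail-cuff after 20 min conditioning at 40 °C, 3–5 readings averaged, at 0 h on days 1 and 3 and 2 h post-dose on day 3.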

Felis catus = species: Felis catus; experiment: Inhibition of cat spleen alpha-adrenergic receptor; type: tissue-based
Canis familiaris = experiment: Inhibition of alpha-adrenergic receptor in iv dosed dog; type: functional, organism-based; conditions: Canis lupus familiaris
Rattus norvegicus [5] = experiment: Antihypertensive activity in spontaneous hypertensive rat assessed as change in systolic blood pressure at 10 mg/kg, po […] measured 2 hrs post last dose on day 3 by tail-cuff method […]; type: functional, Artery; how it was run: as §1
Rattus norvegicus [6] = experiment: Antihypertensive activity in spontaneous hypertensive rat assessed as change in systolic blood pressure at 5 mg/kg, po administered […] measured 2 hrs post last dose on day 3 by tail-cuff method relative to vehicle-treated control; type: functional, Artery; how it was run: as §1

Row | SMILES | Activity (Rattus norvegicus [1]) [mmHg] | Activity (Rattus norvegicus [2]) [mmHg] | other results
1 | Cc1cccc(C(=O)N[C@H]2CCN3CCc4c([nH]c5ccccc45)[C@@H]3C2)c1 | -53 |  | 
2 | O=C(N[C@@H]1CCN2CCc3c([nH]c4ccccc34)[C@@H]2C1)c1ccc2c(c1)OCO2 |  | -52 | 
3 | O=C(Nc1ccccc1)N[C@H]1CCN2CCc3c([nH]c4ccccc34)[C@@H]2C1 | -6 |  | 
4 | CCn1c2c(c3ccccc31)CCN1CCC(N(C)C(=O)c3ccccc3)C[C@@H]21 (stereo partly drawn) | -63 | -67 | 
5 | O=C(c1ccccc1)N(C1CC1)C1CCN2CCc3c([nH]c4ccccc34)[C@@H]2C1 (stereo partly drawn) |  | -26 | 
6 | NC1CCN2CCc3c([nH]c4ccccc34)[C@@H]2C1 (stereo partly drawn) | -9.5 |  | 
7 | Cl.O=C(NC1CCN(CCc2c[nH]c3ccccc23)CC1)c1ccccc1 [INDORAMIN HYDROCHLORIDE] |  | -79 | 
8 | Cl.O=C(N[C@@H]1CCN2CCc3c([nH]c4ccccc34)[C@@H]2C1)c1ccc([N+](=O)[O-])cc1 |  | 15 | 
9 | c1ccc(NC2CCN3CCc4c([nH]c5ccccc45)[C@@H]3C2)cc1 (stereo partly drawn) | -25 |  | 
10 | COc1cc(C(=O)N[C@@H]2CCN3CCc4c([nH]c5ccccc45)[C@@H]3C2)cc(OC)c1OC | -25 |  | 
11 | c1ccc(CNC2CCN3CCc4c([nH]c5ccccc45)[C@@H]3C2)cc1 (stereo partly drawn) | -8 | -53 | 
12 | CN(C(=O)c1ccc(Cl)cc1)C1CCN2CCc3c([nH]c4ccccc34)[C@@H]2C1 (stereo partly drawn) |  | -6 | 
13 | CN(C(=O)c1ccccc1)[C@H]1CCN2CCc3c([nH]c4ccccc34)[C@@H]2C1 |  |  | Activity (Rattus norvegicus [3]): -17 mmHg
14 | Cc1cccc(C(=O)N[C@@H]2CCN3CCc4c([nH]c5ccccc45)[C@@H]3C2)c1 |  | -49 | 
15 | COc1ccc(C(=O)N[C@@H]2CCN3CCc4c([nH]c5ccccc45)[C@@H]3C2)cc1 | 10 |  | 
16 | Nc1ccc(C(=O)N[C@@H]2CCN3CCc4c([nH]c5ccccc45)[C@@H]3C2)cc1 |  | -31 | 
17 | CCn1c2c(c3ccccc31)CCN1CCC(NC)C[C@@H]21 (stereo partly drawn) |  | -30 | 
18 | O=C1c2ccccc2CN1[C@@H]1CCN2CCc3c([nH]c4ccccc34)[C@@H]2C1 |  | 2 | 
19 | CCCN(C(=O)c1ccccc1)C1CCN2CCc3c([nH]c4ccccc34)[C@@H]2C1 (stereo partly drawn) |  | -16 | 
20 | COc1cccc(C(=O)N[C@@H]2CCN3CCc4c([nH]c5ccccc45)[C@@H]3C2)c1 |  | -18 | 
21 | O=C(N[C@@H]1CCN2CCc3c([nH]c4ccccc34)[C@@H]2C1)c1ccc(Cl)cc1 |  | -3 | 
22 | CN(C(=O)c1cccc(F)c1)C1CCN2CCc3c([nH]c4ccccc34)[C@@H]2C1 (stereo partly drawn) | -76 | -110 | 
23 | CN(C#N)[C@@H]1CCN2CCc3c([nH]c4ccccc34)[C@@H]2C1 |  | -51 | Activity (Rattus norvegicus [4]): Toxic
24 | Cc1ccc(C(=O)N[C@@H]2CCN3CCc4c([nH]c5ccccc45)[C@@H]3C2)cc1 |  | -18 | 
25 | Cc1ccccc1C(=O)N[C@@H]1CCN2CCc3c([nH]c4ccccc34)[C@@H]2C1 |  | 13 | 

Row | SMILES | Activity (Rattus norvegicus [1]) [mmHg] | Activity (Rattus norvegicus [2]) [mmHg] | other results
26 | CNC1CCN2CCc3c([nH]c4ccccc34)[C@@H]2C1 (stereo partly drawn) |  | -18 | 
27 | O=C(N[C@H]1CCN2CCc3c([nH]c4ccccc34)[C@@H]2C1)c1ccccc1Br |  | 18 | 
28 | CN(C(=O)c1cccc(C(F)(F)F)c1)C1CCN2CCc3c([nH]c4ccccc34)[C@@H]2C1 (stereo partly drawn) | -56 | -48 | inhibition (Felis catus): Active; inhibition (Canis familiaris): Active
29 | O=C(N[C@@H]1CCN2CCc3c([nH]c4ccccc34)[C@@H]2C1)c1ccccc1Cl |  | -26 | 
30 | CCNC1CCN2CCc3c([nH]c4ccccc34)[C@@H]2C1 (stereo partly drawn) |  | -4 | 
31 | O=C(N[C@@H]1CCN2CCc3c([nH]c4ccccc34)[C@@H]2C1)c1cccc(C(F)(F)F)c1 |  | -3 | 
32 | O=C(N[C@@H]1CCN2CCc3c([nH]c4ccccc34)[C@@H]2C1)c1ccc(F)cc1 | -24 |  | 
33 | c1ccc2c3c([nH]c2c1)[C@@H]1CC(NC2CC2)CCN1CC3 (stereo partly drawn) |  | -25 | 
34 | CCCNC1CCN2CCc3c([nH]c4ccccc34)[C@@H]2C1 (stereo partly drawn) |  | 27 | 
35 | O=C(N[C@@H]1CCN2CCc3c([nH]c4ccccc34)[C@@H]2C1)c1ccccc1 |  | 1 | 
36 | c1ccc(N[C@H]2CCN3CCc4c([nH]c5ccccc45)[C@@H]3C2)cc1 | 5.75 |  | 
37 | Cc1ccccc1C(=O)N(C)C1CCN2CCc3c([nH]c4ccccc34)[C@@H]2C1 (stereo partly drawn) |  | -44 | 
38 | CC(=O)NC1CCN2CCc3c([nH]c4ccccc34)[C@@H]2C1 (stereo partly drawn) |  | -20 | 
39 | Cc1ccc(C(=O)N[C@H]2CCN3CCc4c([nH]c5ccccc45)[C@@H]3C2)cc1 | -32 |  | 
40 | O=C(N[C@@H]1CCN2CCc3c([nH]c4ccccc34)[C@@H]2C1)c1ccccc1Br |  | -24 | 
41 | CN(C(=O)c1ccc(F)cc1)C1CCN2CCc3c([nH]c4ccccc34)[C@@H]2C1 (stereo partly drawn) |  | -20 | 
42 | c1ccc(CCNC2CCN3CCc4c([nH]c5ccccc45)[C@@H]3C2)cc1 (stereo partly drawn) |  | -16 | 
43 | CCN(C(=O)c1ccccc1)C1CCN2CCc3c([nH]c4ccccc34)[C@@H]2C1 (stereo partly drawn) | -92 | -83 | 
44 | O=C(NC1CCN2CCc3c([nH]c4ccccc34)[C@@H]2C1)c1ccco1 (stereo partly drawn) |  | 0 | 
45 | O=C(Nc1ccccc1)N[C@@H]1CCN2CCc3c([nH]c4ccccc34)[C@@H]2C1 |  | -22 | 
46 | CN(C(=O)c1ccccc1)[C@@H]1CCN2CCc3c([nH]c4ccccc34)[C@@H]2C1 |  | -103 | Activity (Rattus norvegicus [5]): -41 mmHg; Activity (Rattus norvegicus [6]): -19 mmHg; inhibition (Felis catus): Active; inhibition (Canis familiaris): Active
47 | CN(C(=O)c1cccc(Cl)c1)C1CCN2CCc3c([nH]c4ccccc34)[C@@H]2C1 (stereo partly drawn) | -54 | -79 | 
48 | CN(Cc1ccccc1)[C@@H]1CCN2CCc3c([nH]c4ccccc34)[C@@H]2C1 |  | -54 | 
49 | CN(C(=O)c1ccccc1Cl)C1CCN2CCc3c([nH]c4ccccc34)[C@@H]2C1 (stereo partly drawn) | -13 |  | 
50 | COc1ccc(C(=O)N(C)[C@@H]2CCN3CCc4c([nH]c5ccccc45)[C@@H]3C2)cc1 | -72 | -50 | Activity (Rattus norvegicus [5]): -86 mmHg; Activity (Rattus norvegicus [6]): -53 mmHg; inhibition (Felis catus): Active; inhibition (Canis familiaris): Active

From ChEMBL document CHEMBL3244388, “Synthesis and antihypertensive activity of 2-benzamido-1,2,3,4,6,7,12,12b-octahydroindolo[2,3-a]quinolizines” (J Med Chem, 1979)
